Screens (PubChem BioAssay)
Hck Nef HTS: blocks Nef-activated human Hck kinase; P08631; Recombinant Hck-YEEI plus Nef, Z-Lyte FRET kinase assay; inhibition, % at 20 µM; actives 0.68% (n = 220,000);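 active means Hck-Nef kinase inhibition above about 50%, limit read from the data; inactive means inhibition below that limit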;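 further: 0% = DMSO with Hck plus Nef and 100% = Hck alone without Nef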
WT yeast gro inh: growth inhibition of WT yeast, mitochondrial fusion screen; mitochondrial fusion phenotypic screen, WT strain; actives 2.1% (n = 190,000); inhibition, % at 10 µM; in the data active means inhibition above about 58%; tested in S. cerevisiae
p47phox inh: inhibitors of human p47phox binding | inhibition, % at 24.7 µM | AID 1274 | actives 0.53% (n = 220,000) | P14598 | p47phox/p22phox peptide binding, fluorescence polarization, 2 h;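 active means inhibition above about 30%, limit read from the data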;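 further: 0% = p47phox with labelled peptide and 100% = labelled peptide alone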
Target sequence (P14598 whole entry, looked up): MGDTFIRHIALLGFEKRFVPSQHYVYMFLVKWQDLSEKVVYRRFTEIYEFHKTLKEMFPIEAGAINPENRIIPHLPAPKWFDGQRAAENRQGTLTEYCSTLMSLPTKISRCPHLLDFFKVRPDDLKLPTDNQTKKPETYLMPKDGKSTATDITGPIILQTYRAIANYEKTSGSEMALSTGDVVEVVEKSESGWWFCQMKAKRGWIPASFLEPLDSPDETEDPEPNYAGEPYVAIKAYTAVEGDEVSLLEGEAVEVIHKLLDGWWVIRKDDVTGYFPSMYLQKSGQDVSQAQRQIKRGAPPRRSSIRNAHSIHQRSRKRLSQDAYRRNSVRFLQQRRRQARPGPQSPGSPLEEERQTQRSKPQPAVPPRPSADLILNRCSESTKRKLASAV
Calb biofilm kill: mixtures killing C. albicans biofilm; C. albicans biofilm persisters + clotrimazole, fluorescence viability; primary screen in compound mixtures of four per well; actives 0.02% (n = 120,000); AID 1242; inhibition, % at 7.6 µM;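 active means inhibition above 30.3% in the primary screen of four-compound pools, then above 30% when the compound was retested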;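 further: compounds exposed to preformed 24 h biofilms for 48 h; 0% = untreated biofilm control and 100% = clotrimazole plus chlorhexidine kill blank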
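Incubation: 24 h biofilm formation, then 48 h compound exposure, 37 °C | Material: C. albicans biofilms | Buffer or medium: RPMI/MOPS medium, pH 7.0 | Measured by: 2-h Alamar Blue fluorescence, 535/590 nm excitation/emission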
RAM network inh: inhibitors of the yeast RAM network; AID 868; actives 1.8% (n = 190,000); S. cerevisiae dse1pr::URA3 reporter, 5-FOA growth OD615, 2 d; analog-sensitive cbk1-as2 kinase mutant strain; inhibition, % at 50 µM;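 active means inhibition above a set limit, 3 SD over mean compound inhibition, cut at about 8.4% in these data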;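 further: 0% = DMSO-only wells with no growth and 100% = 10 µM 1-NA-PP1 full growth; inhibition rescues growth on 5-FOA so higher OD means more RAM inhibition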
Arbovirus anti: blocks arbovirus infection; arbovirus infection cell-based antiviral screen; inhibition, % at 10 µM; actives 0.37% (n = 200,000); AID 1251; in the data active means inhibition above about 30%
RAM 5-FOA: RAM network inhibition, efflux-deficient strain | shares compounds with RAM network inh | max inhibition, % | S. cerevisiae efflux-deficient reporter strain, 5-FOA growth OD615, 2 days | 1,200 tested, under 10 active; call rule not given here;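 further: plate controls were vehicle for no effect and reference inhibitor for full effect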
Active calls of the source: *. Rows were chosen to be rich in hits. Some 4.6% of all compounds tested hit in one or more screens of this group.

Screening Cc1cc(C)c(OC2(c3ccccc3)OC(=O)c3ccccc32)c(C)c1 (centres undefined) returned Hck Nef HTS 0, WT yeast gro inh 79*, p47phox inh 0, RAM network inh 12*, Arbovirus anti -17 and RAM 5-FOA 3.
CN(C)S(=O)(=O)Oc1ccsc1C(=O)Nc1ccc(Cl)c(Cl)c1 was read as Hck Nef HTS 1, WT yeast gro inh 45, p47phox inh -18, RAM network inh 4 and Arbovirus anti 19.
Screening Cc1noc(NS(=O)(=O)c2ccc(N/C=C\C(=O)c3ccc4c(c3)OCO4)cc2)c1C returned Hck Nef HTS 0, WT yeast gro inh 56, p47phox inh -2, RAM network inh 8 and Arbovirus anti 15.
CCOc1ccccc1NC(=S)NC(=O)CCCOc1ccc(Cl)cc1Cl was read as Hck Nef HTS -1, WT yeast gro inh 37, p47phox inh 1, RAM network inh 12*, Arbovirus anti 6 and RAM 5-FOA 2.
COc1cccc(NC(=S)NCc2ccc3c(c2)cc(C)n3C)c1 was read as Hck Nef HTS 15, WT yeast gro inh 20, p47phox inh -22, Calb biofilm kill 2, RAM network inh 12*, Arbovirus anti -8 and RAM 5-FOA 6.
CCCCCCCCSc1nnc(CSc2nc3nc(C)cc(C)n3n2)o1 was read as Hck Nef HTS 0, WT yeast gro inh 30, p47phox inh -8, RAM network inh 5 and Arbovirus anti -6.
Screening C=CCn1c(COc2ccccc2F)nnc1SCC(=O)NC(=O)NCc1ccco1 returned Hck Nef HTS 4, WT yeast gro inh -11, p47phox inh -25, RAM network inh 3 and Arbovirus anti 5.
For O=C(O)CCC(=O)Nc1ccc(/C=C/C(=O)C2CC2)cc1 the results were Hck Nef HTS 16, WT yeast gro inh 2, p47phox inh 0, Calb biofilm kill 5, RAM network inh 0 and Arbovirus anti 1.
`Cc1ccc(CSc2nc3sc(C)c(C)c3c(=O)n2Cc2ccco2)cc1` gave Hck Nef HTS -1, WT yeast gro inh 23, p47phox inh -14, RAM network inh 17*, Arbovirus anti 14 and RAM 5-FOA 3.
`N#C/C(=C\c1cn(CCOc2ccccc2)c2ccccc12)C(=O)NCC1CCCO1` (centres undefined) gave Hck Nef HTS 1, WT yeast gro inh -4, p47phox inh -16, RAM network inh 16*, Arbovirus anti 1 and RAM 5-FOA 3.
COc1ccc(C2CC(=O)c3cnc(NC(=O)c4cc(OC)cc(OC)c4)nc3C2)cc1 (centres undefined) was read as Hck Nef HTS 1, WT yeast gro inh 20, p47phox inh -26, RAM network inh 4 and Arbovirus anti 5.
Screening O=C(CSc1nnc(-c2ccncc2)n1-c1ccccc1Cl)Nc1ccc(C(=O)O)cc1 returned Hck Nef HTS 19, WT yeast gro inh -10, p47phox inh -8, Calb biofilm kill 13, RAM network inh 12*, Arbovirus anti 7 and RAM 5-FOA 3.
Screening O=C(/C=C/c1ccc2c(c1)OCCCO2)c1ccc2ccccc2c1O returned Hck Nef HTS 1, WT yeast gro inh -3, p47phox inh -12, Calb biofilm kill 12, RAM network inh 12*, Arbovirus anti 32* and RAM 5-FOA 6.
For Cc1ccc(C(=O)NN2C(=O)/C(=C/c3cn(C)c4ccccc34)SC2=S)cc1 the results were Hck Nef HTS 0, WT yeast gro inh 0, p47phox inh -10, Calb biofilm kill 14, RAM network inh 6 and Arbovirus anti 4.
Screening Cc1ccc(SCC(=O)Nc2ccc(F)cc2[N+](=O)[O-])cc1C returned Hck Nef HTS 4, WT yeast gro inh 14, p47phox inh -4, Calb biofilm kill 9, RAM network inh 15*, Arbovirus anti 7 and RAM 5-FOA 1.
For COc1cccc(CSc2nc3sc(C)c(C)c3c(=O)n2Cc2ccco2)c1 the results were Hck Nef HTS 0, WT yeast gro inh -7, p47phox inh -25, RAM network inh 16*, Arbovirus anti 21 and RAM 5-FOA 5.
`CCOc1ccccc1NS(=O)(=O)c1cn(C)nc1C` gave Hck Nef HTS 10, WT yeast gro inh -2, p47phox inh 0, Calb biofilm kill 12, RAM network inh 1 and Arbovirus anti 4.
COc1ccc(CCNC(=O)c2cc(-c3cc(Cl)cc(Cl)c3)oc2C)cc1 was read as Hck Nef HTS 0, WT yeast gro inh 20, p47phox inh -9, RAM network inh 8 and Arbovirus anti -2.
CCCN(CC1CC1)C(=O)COC(=O)c1[nH]c(C)c(C(=O)OCC)c1C was read as Hck Nef HTS 7, WT yeast gro inh 12, p47phox inh 3, RAM network inh 2 and Arbovirus anti 11.
`Fc1ccccc1N=C1NN=C(c2ccccc2)CS1` gave Hck Nef HTS 26, WT yeast gro inh 27, p47phox inh -5, Calb biofilm kill -7, RAM network inh 2 and Arbovirus anti -21.
CSCCn1c(C(C)(C)C)cc(C(=O)O)c1C was read as Hck Nef HTS -2, p47phox inh -5 and Calb biofilm kill 15.
O=C(Nc1cccc(NC(=O)C2C3CC4OC(=O)C2C4C3)c1)c1ccccc1 (centres undefined) was read as Hck Nef HTS 11, WT yeast gro inh -5, p47phox inh -13, Calb biofilm kill 5, RAM network inh 2 and Arbovirus anti -5.
`CCCNC(=O)c1ccccc1NC(=O)c1ccc(CSc2ccccc2)cc1` gave Hck Nef HTS 3, WT yeast gro inh 27, p47phox inh -5, RAM network inh 13*, Arbovirus anti -27 and RAM 5-FOA 5.
`Cc1ccccc1C1=Nn2c(nnc2-c2ccco2)SC1` gave Hck Nef HTS 19, p47phox inh 4 and Calb biofilm kill 3.
`COc1cc(NC(=S)N(C)CCC#N)c(OC)cc1Cl` gave Hck Nef HTS 4, p47phox inh -16 and Calb biofilm kill 17.
COc1ccc(/C=C/C(=O)c2ccccc2)cc1COc1ccc(F)cc1 was read as Hck Nef HTS -1, WT yeast gro inh -8, p47phox inh 1, RAM network inh 19*, Arbovirus anti 4 and RAM 5-FOA 6.
